Data taken from ChEMBL document CHEMBL1154956, “Stereospecific synthesis of oximes and oxime ethers of 3-azabicycles: A SAR study towards antimicrobial agents” (2010).
In brackets after ≈: the same amount, converted by molar mass.

Key:
Format in all cases: functional
[1] = test system: Klebsiella pneumoniae; assay: Antibacterial activity against Klebsiella pneumoniae by NCCLS broth microdilution method
[2] = test system: Cryptococcus neoformans; assay: Antifungal activity against Cryptococcus neoformans by NCCLS broth microdilution method
How it was run: (§1)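 MIC90 was taken as the lowest concentration that inhibited 90% of pathogen growth after incubation, reported in μg/mL. Broth dilution followed the NCCLS reference standards: M27-A for yeasts and the proposed standard for conidium-forming filamentous fungi. Fluconazole was the reference drug.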

[3] = test system: Candida albicans; assay: Antifungal activity against Candida albicans by NCCLS broth microdilution method; how it was run: as §1
[4] = test system: Pseudomonas aeruginosa; assay: Antibacterial activity against Pseudomonas aeruginosa by NCCLS broth microdilution method
[5] = test system: Staphylococcus aureus; assay: Antibacterial activity against Staphylococcus aureus by NCCLS broth microdilution method
[6] = test system: Bacillus subtilis; assay: Antibacterial activity against Bacillus subtilis by NCCLS broth microdilution method
[7] = test system: Candida parapsilosis; assay: Antifungal activity against Candida parapsilosis by NCCLS broth microdilution method; how it was run: as §1
[8] = test system: Aspergillus niger; assay: Antifungal activity against Aspergillus niger by NCCLS broth microdilution method; how it was run: as §1
[9] = Klebsiella pneumoniae, read-out: MIC90
[10] = Cryptococcus neoformans, read-out: MIC90
[11] = Candida albicans, read-out: MIC90
[12] = Pseudomonas aeruginosa, read-out: MIC90
[13] = Staphylococcus aureus, read-out: MIC90
[14] = Bacillus subtilis, read-out: MIC90
[15] = Lodderomyces parapsilosis, read-out: MIC90
[16] = Aspergillus niger, read-out: MIC90

## CO/N=C1\C2CCCC1(C)C(c1ccccc1)NC2c1ccccc1 (stereo not drawn)
[1]; [9]
  MIC90: 128 µg/mL (≈ 383 µM)
[2]; [10]
  MIC90: > 128 µg/mL
[3]; [11]
  MIC90: 128 µg/mL (≈ 383 µM)
[4]; [12]
  MIC90: > 128 µg/mL
[5]; [13]
  MIC90: 64 µg/mL (≈ 191 µM)
[6]; [14]
  MIC90: > 128 µg/mL
[7]; [15]
  MIC90: > 128 µg/mL
[8]; [16]
  MIC90: > 128 µg/mL

## CO/N=C1\C2CCCC1(C)C(c1ccccc1Cl)NC2c1ccccc1Cl (stereo not drawn)
[1]; [9]
  MIC90: 8 µg/mL (≈ 19.8 µM)
[2]; [10]
  MIC90: 4 µg/mL (≈ 9.92 µM)
[3]; [11]
  MIC90: 32 µg/mL (≈ 79.3 µM)
[4]; [12]
  MIC90: 8 µg/mL (≈ 19.8 µM)
[5]; [13]
  MIC90: 4 µg/mL (≈ 9.92 µM)
[6]; [14]
  MIC90: 32 µg/mL (≈ 79.3 µM)
[7]; [15]
  MIC90: 4 µg/mL (≈ 9.92 µM)
[8]; [16]
  MIC90: 16 µg/mL (≈ 39.7 µM)

## COc1ccc(C2NC(c3ccc(OC)cc3)C3(C)CCCC2/C3=N\O)cc1 (stereo not drawn)
[1]; [9]
  MIC90: 64 µg/mL (≈ 168 µM)
[2]; [10]
  MIC90: > 128 µg/mL
[3]; [11]
  MIC90: 128 µg/mL (≈ 336 µM)
[4]; [12]
  MIC90: > 128 µg/mL
[5]; [13]
  MIC90: 32 µg/mL (≈ 84.1 µM)
[6]; [14]
  MIC90: 128 µg/mL (≈ 336 µM)
[7]; [15]
  MIC90: > 128 µg/mL
[8]; [16]
  MIC90: 128 µg/mL (≈ 336 µM)

## CC12CCCC(/C1=N\O)C(c1cccc(Cl)c1)NC2c1cccc(Cl)c1 (stereo not drawn)
[1]; [9]
  MIC90: 64 µg/mL (≈ 164 µM)
[2]; [10]
  MIC90: 128 µg/mL (≈ 329 µM)
[3]; [11]
  MIC90: 64 µg/mL (≈ 164 µM)
[4]; [12]
  MIC90: > 128 µg/mL
[5]; [13]
  MIC90: 64 µg/mL (≈ 164 µM)
[6]; [14]
  MIC90: > 128 µg/mL
[7]; [15]
  MIC90: 64 µg/mL (≈ 164 µM)
[8]; [16]
  MIC90: > 128 µg/mL

## CC1CC2C(=NO)C(C1)C(c1ccccc1Cl)NC2c1ccccc1Cl (stereo in doubt; 52b)
[1]
  MIC90: 32 µg/mL (≈ 82.2 µM)
[2]
  MIC90: 64 µg/mL (≈ 164 µM)
[3]
  MIC90: 4 µg/mL (≈ 10.3 µM)
[4]
  MIC90: >128 µg/mL
[5]
  MIC90: 16 µg/mL (≈ 41.1 µM)
[6]
  MIC90: 64 µg/mL (≈ 164 µM)
[7]
  MIC90: 16 µg/mL (≈ 41.1 µM)
[8]
  MIC90: 32 µg/mL (≈ 82.2 µM)

## CO/N=C1\C2CCCC1(C)C(c1ccc(OC)cc1)NC2c1ccc(OC)cc1 (stereo not drawn)
[1]; [9]
  MIC90: 64 µg/mL (≈ 162 µM)
[2]; [10]
  MIC90: > 128 µg/mL
[3]; [11]
  MIC90: 64 µg/mL (≈ 162 µM)
[4]; [12]
  MIC90: 128 µg/mL (≈ 324 µM)
[5]; [13]
  MIC90: 16 µg/mL (≈ 40.6 µM)
[6]; [14]
  MIC90: 64 µg/mL (≈ 162 µM)
[7]; [15]
  MIC90: 128 µg/mL (≈ 324 µM)
[8]; [16]
  MIC90: 128 µg/mL (≈ 324 µM)

## OC(Cn1cncn1)(Cn1cncn1)c1ccc(F)cc1F [FLUCONAZOLE]
[2]; [10]
  MIC90: 2 µg/mL (≈ 6.53 µM)
[3]; [11]
  MIC90: 1 µg/mL (≈ 3.27 µM)
[7]; [15]
  MIC90: 2 µg/mL (≈ 6.53 µM)
[8]; [16]
  MIC90: 4 µg/mL (≈ 13.1 µM)

## CO/N=C1\C2CCCC1(C)C(c1ccc(C)cc1)NC2c1ccc(C)cc1 (stereo not drawn)
[1]; [9]
  MIC90: 64 µg/mL (≈ 177 µM)
[2]; [10]
  MIC90: 64 µg/mL (≈ 177 µM)
[3]; [11]
  MIC90: 128 µg/mL (≈ 353 µM)
[4]; [12]
  MIC90: 128 µg/mL (≈ 353 µM)
[5]; [13]
  MIC90: 64 µg/mL (≈ 177 µM)
[6]; [14]
  MIC90: 32 µg/mL (≈ 88.3 µM)
[7]; [15]
  MIC90: > 128 µg/mL
[8]; [16]
  MIC90: 32 µg/mL (≈ 88.3 µM)

## GENTAMICIN
[1]
  MIC90: 2 µg/mL
[4]
  MIC90: 16 µg/mL
[5]
  MIC90: 4 µg/mL
[6]
  MIC90: 16 µg/mL

## CON=C1C2CC(C)CC1C(c1cccc(Cl)c1)NC2c1cccc(Cl)c1 (stereo not drawn)
[1]; [9]
  MIC90: 32 µg/mL (≈ 79.3 µM)
[2]; [10]
  MIC90: 32 µg/mL (≈ 79.3 µM)
[3]; [11]
  MIC90: 16 µg/mL (≈ 39.7 µM)
[4]; [12]
  MIC90: 128 µg/mL (≈ 317 µM)
[5]; [13]
  MIC90: 32 µg/mL (≈ 79.3 µM)
[6]; [14]
  MIC90: 64 µg/mL (≈ 159 µM)
[7]; [15]
  MIC90: 8 µg/mL (≈ 19.8 µM)
[8]; [16]
  MIC90: 32 µg/mL (≈ 79.3 µM)

## CO/N=C1\C2CCCC1(C)C(c1cccc(OC)c1)NC2c1cccc(OC)c1 (stereo not drawn)
[1]; [9]
  MIC90: 128 µg/mL (≈ 324 µM)
[2]; [10]
  MIC90: 128 µg/mL (≈ 324 µM)
[3]; [11]
  MIC90: > 128 µg/mL
[4]; [12]
  MIC90: > 128 µg/mL
[5]; [13]
  MIC90: 32 µg/mL (≈ 81.1 µM)
[6]; [14]
  MIC90: 64 µg/mL (≈ 162 µM)
[7]; [15]
  MIC90: 64 µg/mL (≈ 162 µM)
[8]; [16]
  MIC90: > 128 µg/mL

## CC12CCCC(/C1=N\O)C(c1ccccc1Cl)NC2c1ccccc1Cl (stereo not drawn)
[1]; [9]
  MIC90: 16 µg/mL (≈ 41.1 µM)
[2]; [10]
  MIC90: 8 µg/mL (≈ 20.5 µM)
[3]; [11]
  MIC90: 64 µg/mL (≈ 164 µM)
[4]; [12]
  MIC90: 32 µg/mL (≈ 82.2 µM)
[5]; [13]
  MIC90: 8 µg/mL (≈ 20.5 µM)
[6]; [14]
  MIC90: 64 µg/mL (≈ 164 µM)
[7]; [15]
  MIC90: 8 µg/mL (≈ 20.5 µM)
[8]; [16]
  MIC90: 16 µg/mL (≈ 41.1 µM)

## Cc1ccc(C2NC(c3ccc(C)cc3)C3(C)CCCC2/C3=N\O)cc1 (stereo not drawn)
[1]; [9]
  MIC90: > 128 µg/mL
[2]; [10]
  MIC90: 128 µg/mL (≈ 367 µM)
[3]; [11]
  MIC90: 128 µg/mL (≈ 367 µM)
[4]; [12]
  MIC90: > 128 µg/mL
[5]; [13]
  MIC90: 128 µg/mL (≈ 367 µM)
[6]; [14]
  MIC90: 128 µg/mL (≈ 367 µM)
[7]; [15]
  MIC90: > 128 µg/mL
[8]; [16]
  MIC90: 64 µg/mL (≈ 184 µM)

## CO/N=C1\C2CCCC1(C)C(c1ccccc1C)NC2c1ccccc1C (stereo not drawn)
[1]; [9]
  MIC90: 128 µg/mL (≈ 353 µM)
[2]; [10]
  MIC90: 128 µg/mL (≈ 353 µM)
[3]; [11]
  MIC90: 64 µg/mL (≈ 177 µM)
[4]; [12]
  MIC90: 128 µg/mL (≈ 353 µM)
[5]; [13]
  MIC90: 32 µg/mL (≈ 88.3 µM)
[6]; [14]
  MIC90: 32 µg/mL (≈ 88.3 µM)
[7]; [15]
  MIC90: 128 µg/mL (≈ 353 µM)
[8]; [16]
  MIC90: 64 µg/mL (≈ 177 µM)

## CO/N=C1\C2CCCC1(C)C(c1ccc(F)cc1)NC2c1ccc(F)cc1 (stereo not drawn)
[1]; [9]
  MIC90: 16 µg/mL (≈ 43.2 µM)
[2]; [10]
  MIC90: 16 µg/mL (≈ 43.2 µM)
[3]; [11]
  MIC90: 8 µg/mL (≈ 21.6 µM)
[4]; [12]
  MIC90: 16 µg/mL (≈ 43.2 µM)
[5]; [13]
  MIC90: 8 µg/mL (≈ 21.6 µM)
[6]; [14]
  MIC90: 32 µg/mL (≈ 86.4 µM)
[7]; [15]
  MIC90: 8 µg/mL (≈ 21.6 µM)
[8]; [16]
  MIC90: 32 µg/mL (≈ 86.4 µM)

## CON=C1C2CC(C)CC1C(c1ccccc1F)NC2c1ccccc1F (stereo in doubt; 55a)
[1]
  MIC90: 2 µg/mL (≈ 5.4 µM)
[2]
  MIC90: 16 µg/mL (≈ 43.2 µM)
[3]
  MIC90: 8 µg/mL (≈ 21.6 µM)
[4]
  MIC90: 8 µg/mL (≈ 21.6 µM)
[5]
  MIC90: 2 µg/mL (≈ 5.4 µM)
[6]; [14]
  MIC90: 4 µg/mL (≈ 10.8 µM)
[7]
  MIC90: 32 µg/mL (≈ 86.4 µM)
[8]
  MIC90: 16 µg/mL (≈ 43.2 µM)

## CC12CCCC(/C1=N\O)C(c1ccccc1F)NC2c1ccccc1F (stereo not drawn)
[1]; [9]
  MIC90: 16 µg/mL (≈ 44.9 µM)
[2]; [10]
  MIC90: 64 µg/mL (≈ 180 µM)
[3]; [11]
  MIC90: 8 µg/mL (≈ 22.4 µM)
[4]; [12]
  MIC90: 32 µg/mL (≈ 89.8 µM)
[5]; [13]
  MIC90: 8 µg/mL (≈ 22.4 µM)
[6]; [14]
  MIC90: 32 µg/mL (≈ 89.8 µM)
[7]; [15]
  MIC90: 8 µg/mL (≈ 22.4 µM)
[8]; [16]
  MIC90: 64 µg/mL (≈ 180 µM)
